ChEMBL document CHEMBL1137361, “WB4101-related compounds: new, subtype-selective alpha1-adrenoreceptor antagonists (or inverse agonists?)” (J Med Chem, 2006)

Assays:
[1] = target: T1, 5-hydroxytryptamine receptor 1A (Rattus norvegicus, UniProt P19327); assay: Displacement of [3H]8-OH-DPAT from 5-HT1A receptor in rat hippocampus; type: tissue-based
T1 sequence (P19327 whole entry): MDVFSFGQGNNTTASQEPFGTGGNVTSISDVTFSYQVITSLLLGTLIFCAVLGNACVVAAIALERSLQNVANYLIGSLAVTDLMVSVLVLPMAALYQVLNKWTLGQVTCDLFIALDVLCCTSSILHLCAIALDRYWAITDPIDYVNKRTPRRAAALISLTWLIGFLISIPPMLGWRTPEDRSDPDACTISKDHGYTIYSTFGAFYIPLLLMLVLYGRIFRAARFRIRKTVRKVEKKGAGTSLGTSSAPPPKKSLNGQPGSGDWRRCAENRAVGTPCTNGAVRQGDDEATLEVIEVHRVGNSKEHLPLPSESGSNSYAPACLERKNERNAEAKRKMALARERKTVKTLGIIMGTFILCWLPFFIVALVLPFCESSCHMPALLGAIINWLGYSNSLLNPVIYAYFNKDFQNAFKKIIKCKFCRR
Outline: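 Radioligand binding with [3H]-8-OH-DPAT in membrane preparations from rat hippocampus. Affinity is expressed as pKi.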

[2] = target: T2, Alpha-1B adrenergic receptor (Homo sapiens, UniProt P35368); assay: Displacement of [3H]prazosin from cloned human adrenergic alpha 1B receptor expressed in CHO cells; type: cell-based
T2 sequence (P35368 whole entry): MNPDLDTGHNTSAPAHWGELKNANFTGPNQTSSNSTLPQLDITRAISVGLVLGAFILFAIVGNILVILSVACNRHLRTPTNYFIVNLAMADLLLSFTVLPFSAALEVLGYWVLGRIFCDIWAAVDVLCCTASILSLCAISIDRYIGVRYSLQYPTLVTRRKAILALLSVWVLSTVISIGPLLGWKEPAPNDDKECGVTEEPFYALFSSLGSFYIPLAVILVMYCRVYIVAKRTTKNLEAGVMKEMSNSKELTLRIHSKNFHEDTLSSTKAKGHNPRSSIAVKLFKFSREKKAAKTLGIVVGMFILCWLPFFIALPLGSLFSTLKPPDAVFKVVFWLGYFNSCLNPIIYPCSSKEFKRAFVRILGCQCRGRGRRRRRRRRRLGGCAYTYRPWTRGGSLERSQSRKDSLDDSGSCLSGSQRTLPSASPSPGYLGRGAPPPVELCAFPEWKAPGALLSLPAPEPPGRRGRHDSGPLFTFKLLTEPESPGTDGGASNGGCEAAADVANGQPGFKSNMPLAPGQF
Outline: (§1)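 Radioligand binding with [3H]prazosin as the label. Membranes came from CHO cells expressing the cloned human receptor. Affinity is expressed as pKi.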

[3] = Selectivity for 5HT1A receptor in rat hippocampus over human adrenergic alpha 1A receptor; type: tissue-based
[4] = target: T3, Alpha-1A adrenergic receptor (Homo sapiens, UniProt P35348); assay: Displacement of [3H]prazosin from cloned human adrenergic alpha 1A receptor expressed in CHO cells; type: cell-based; outline: as §1
T3 sequence (P35348 whole entry): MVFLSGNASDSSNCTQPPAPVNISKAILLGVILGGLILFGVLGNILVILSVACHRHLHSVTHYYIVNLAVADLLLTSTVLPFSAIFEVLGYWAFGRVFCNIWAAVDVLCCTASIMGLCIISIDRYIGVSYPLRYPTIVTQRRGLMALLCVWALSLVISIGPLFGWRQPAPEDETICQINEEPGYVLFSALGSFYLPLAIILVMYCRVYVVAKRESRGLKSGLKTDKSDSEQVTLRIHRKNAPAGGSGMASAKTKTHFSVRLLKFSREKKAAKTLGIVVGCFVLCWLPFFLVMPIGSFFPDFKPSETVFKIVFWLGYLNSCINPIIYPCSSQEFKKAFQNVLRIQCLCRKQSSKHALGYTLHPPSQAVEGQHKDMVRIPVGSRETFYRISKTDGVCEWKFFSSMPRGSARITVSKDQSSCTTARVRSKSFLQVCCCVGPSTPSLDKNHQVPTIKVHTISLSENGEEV

[5] = target: T4, Alpha-1D adrenergic receptor (Homo sapiens, UniProt P25100); assay: Displacement of [3H]prazosin from cloned human adrenergic alpha 1D receptor expressed in CHO cells; type: cell-based; outline: as §1
T4 sequence (P25100 whole entry): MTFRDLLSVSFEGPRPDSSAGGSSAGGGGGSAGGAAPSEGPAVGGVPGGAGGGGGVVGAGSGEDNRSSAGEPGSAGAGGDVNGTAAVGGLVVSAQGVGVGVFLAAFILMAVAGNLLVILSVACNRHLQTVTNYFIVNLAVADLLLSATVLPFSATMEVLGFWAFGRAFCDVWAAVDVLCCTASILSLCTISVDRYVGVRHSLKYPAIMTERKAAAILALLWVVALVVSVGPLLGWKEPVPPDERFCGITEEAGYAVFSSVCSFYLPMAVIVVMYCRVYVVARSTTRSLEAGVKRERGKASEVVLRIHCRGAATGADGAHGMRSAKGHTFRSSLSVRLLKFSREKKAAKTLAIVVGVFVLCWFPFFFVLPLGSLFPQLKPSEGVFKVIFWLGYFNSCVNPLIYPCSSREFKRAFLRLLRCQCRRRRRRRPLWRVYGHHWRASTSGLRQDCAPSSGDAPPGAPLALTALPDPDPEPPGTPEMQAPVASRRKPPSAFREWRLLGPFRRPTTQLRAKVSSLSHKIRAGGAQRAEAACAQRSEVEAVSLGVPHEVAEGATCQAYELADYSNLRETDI

[6] = target: Alpha adrenergic receptor (1a and 1d) (Homo sapiens) (UniProt P35348+P25100); assay: Selectivity for human adrenergic alpha 1A receptor over human adrenergic alpha 1D receptor
[7] = target: Adrenergic receptors; alpha-1 A & B (Homo sapiens) (UniProt P35348+P35368); assay: Selectivity for human adrenergic alpha 1B receptor over human adrenergic alpha 1A receptor; type: protein assay
[8] = target: T5, Alpha-1D adrenergic receptor (Rattus norvegicus, UniProt P23944); assay: Activity at adrenergic alpha 1D receptor assessed as antagonism on noradrenaline-induced contraction of Sprague-Dawley rat thoracic aorta; type: functional, tissue-based; settings: read-out: pA2 (converted)
T5 sequence (P23944 whole entry): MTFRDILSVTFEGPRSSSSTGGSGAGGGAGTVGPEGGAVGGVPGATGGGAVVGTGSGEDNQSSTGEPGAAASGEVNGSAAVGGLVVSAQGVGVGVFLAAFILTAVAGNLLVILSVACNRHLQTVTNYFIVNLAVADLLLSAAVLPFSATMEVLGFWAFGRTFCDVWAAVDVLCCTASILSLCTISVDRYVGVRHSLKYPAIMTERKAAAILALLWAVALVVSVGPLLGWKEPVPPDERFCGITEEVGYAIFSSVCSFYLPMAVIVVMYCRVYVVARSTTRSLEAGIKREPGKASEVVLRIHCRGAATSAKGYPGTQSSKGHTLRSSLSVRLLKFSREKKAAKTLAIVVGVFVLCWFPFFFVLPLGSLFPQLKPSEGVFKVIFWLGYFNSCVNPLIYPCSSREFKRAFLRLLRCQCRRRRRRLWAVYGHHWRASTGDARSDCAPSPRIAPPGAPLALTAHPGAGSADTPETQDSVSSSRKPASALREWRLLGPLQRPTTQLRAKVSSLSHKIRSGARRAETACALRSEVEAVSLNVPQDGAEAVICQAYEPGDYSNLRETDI
Outline: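 Rat thoracic aorta contracted with (-)-noradrenaline. Blocking activity was measured as antagonism of the contraction.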

Cavia porcellus [9] = species on record: Cavia porcellus; assay: Inverse agonist effect on calcium-induced increase in resting tension of calcium-depleted guinea pig thoracic aorta at 10 nM; type: functional
Outline: (§2)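 Guinea pig thoracic aorta was calcium-depleted and preincubated with antagonist, then challenged with Ca2+. The Ca2+-induced increase in resting tone was compared with the increase after the same Ca2+ challenge in the absence of antagonist.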

[10] = target: T6, Alpha-2A adrenergic receptor (Rattus norvegicus, UniProt P22909); assay: Activity at adrenergic alpha 2A receptor assessed as antagonism on clonidine-inhibited twitch responses of field-stimulated Sprague-Dawley rat vas deferens; settings: read-out: pA2 (converted)
T6 sequence (P22909 whole entry): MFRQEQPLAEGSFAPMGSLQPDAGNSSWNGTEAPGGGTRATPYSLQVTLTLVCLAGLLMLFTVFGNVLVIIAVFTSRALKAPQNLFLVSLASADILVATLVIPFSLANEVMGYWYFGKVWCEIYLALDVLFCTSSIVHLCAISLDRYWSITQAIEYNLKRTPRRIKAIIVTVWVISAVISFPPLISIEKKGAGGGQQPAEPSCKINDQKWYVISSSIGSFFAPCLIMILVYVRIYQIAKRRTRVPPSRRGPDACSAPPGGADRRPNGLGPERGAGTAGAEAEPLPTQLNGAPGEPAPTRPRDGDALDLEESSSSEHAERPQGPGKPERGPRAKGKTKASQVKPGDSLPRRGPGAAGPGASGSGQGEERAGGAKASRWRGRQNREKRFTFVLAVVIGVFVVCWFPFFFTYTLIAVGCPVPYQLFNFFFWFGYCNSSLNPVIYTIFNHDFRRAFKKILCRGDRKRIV

Cavia porcellus [11] = species on record: Cavia porcellus; assay: Inverse agonist effect on calcium-induced increase in resting tension of calcium-depleted guinea pig thoracic aorta at 100 nM; type: functional; outline: as §2
[12] = target: T7, Alpha-1A adrenergic receptor (Rattus norvegicus, UniProt P43140); assay: Activity at adrenergic alpha 1A receptor assessed as antagonsim of noradrenaline-induced contraction of […]; type: functional, tissue-based, Sprague-Dawley; settings: read-out: pA2 (converted)
T7 sequence (P43140 whole entry): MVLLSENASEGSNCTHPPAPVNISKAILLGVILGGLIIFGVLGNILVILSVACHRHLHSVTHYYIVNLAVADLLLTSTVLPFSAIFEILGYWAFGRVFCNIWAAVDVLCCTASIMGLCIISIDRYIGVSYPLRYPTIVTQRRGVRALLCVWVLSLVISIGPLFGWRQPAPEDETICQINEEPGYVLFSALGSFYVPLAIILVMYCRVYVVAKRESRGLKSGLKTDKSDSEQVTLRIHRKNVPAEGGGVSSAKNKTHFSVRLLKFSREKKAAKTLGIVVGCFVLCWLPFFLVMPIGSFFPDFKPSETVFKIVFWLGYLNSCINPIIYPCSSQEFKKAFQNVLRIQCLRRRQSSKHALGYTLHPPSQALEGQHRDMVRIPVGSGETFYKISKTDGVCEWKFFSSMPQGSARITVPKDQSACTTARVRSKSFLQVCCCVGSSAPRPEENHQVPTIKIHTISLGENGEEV
Outline: (§3)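 Rat vas deferens, prostatic portion. Contraction was induced with (-)-noradrenaline, and blocking activity was measured as antagonism of that contraction.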

[13] = target: T7, Alpha-1A adrenergic receptor; assay: Activity at adrenergic alpha 1A receptor assessed as antagonism of noradrenaline-induced contraction of Sprague-Dawley rat vas deferens; type: functional, tissue-based; settings: read-out: pA2 (converted); outline: as §3

SMILES | Ki [1] [nM] | Ki [2] [nM] | Selectivity ratio [3] | Ki [4] [nM] | Ki [5] [nM] | Selectivity ratio [6] | Selectivity ratio [7] | Kb [8] [nM] | Activity (Cavia porcellus [9]) [%] | Kb [10] [nM] | Activity (Cavia porcellus [11]) [%] | Kb [12] [nM] | Kb [13] [nM]
COc1ccc2c(c1OCCNC[C@@H]1COc3ccccc3O1)CCCC2 | 132 | 49 | 11.5 | 11.5 | 15.8 | 1.3 | 4.3 | – | – | – | – | – | –
COc1ccc2ccccc2c1OCCNC[C@@H]1COc2cc3c(cc2O1)CCCC3 | 3630 | 550 | 11.2 | 324 | 955 | 3 | 1.7 | – | – | – | – | – | –
COc1cccc(-c2ccccc2)c1OCCNC[C@@H]1COc2ccccc2O1 | 77.6 | 151 | 8.3 | 9.33 | 28.8 | 3.1 | 16.2 | – | – | – | – | – | –
COc1ccc(-c2ccccc2)cc1OCCNC[C@@H]1COc2ccccc2O1 | 363 | 61.7 | 22.4 | 16.2 | 53.7 | 3.3 | 3.8 | – | – | – | – | – | –
COc1cc(-c2ccccc2)ccc1OCCNC[C@@H]1COc2ccccc2O1 | 871 | 550 | 3.7 | 234 | 363 | 1.5 | 2.3 | – | – | – | – | – | –
COc1cccc(OC)c1OCCNC[C@H]1COc2ccccc2O1.Cl | 2.45 | – | – | 0.407 | – | – | – | 0.631 | 10 | 120 | 27 | 0.324 | –
COc1cccc(OC)c1OCCNC[C@@H]1COc2cc3c(cc2O1)CCCC3 | 501 | 398 | 5 | 100 | 204 | 2 | 4 | – | – | – | – | – | –
COc1cccc(OC)c1OCCNC[C@@H]1COc2ccccc2O1 | 40.7 | – | – | 11.2 | – | – | – | 22.4 | – | 457 | – | 20 | 16.2
COc1cccc(OC)c1OCCNCC1COc2ccccc2O1 (stereo not given) | – | – | – | – | – | – | – | – | 25 | 257 | – | 0.661 | –
COc1cccc(OC)c1OCCNC[C@@H]1COc2cc3ccccc3cc2O1 | 1000 | 427 | 9.8 | 102 | 295 | 2.9 | 4.2 | – | – | – | – | – | –
